Consider eleven compounds from ChEMBL document CHEMBL1649084, “Novel trisubstituted benzimidazoles, targeting Mtb FtsZ, as a new class of antitubercular agents” (J Med Chem, 2011).

≈ marks a conversion by molar mass, not a printed value.

The test system of one series is Vero. Description: Cytotoxicity against african green monkey Vero cells after 3 days by Alamar Blue assay. The class given is cell-based. The following applies: chlorocebus sabaeus, 72 h.
Series [1] concerns Mycobacterium tuberculosis. Description: Antimycobacterial activity against Mycobacterium tuberculosis H37Rv after 24 hrs by microplate Alamar Blue assay. The class given is functional. Summed up:
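MIC99 by microplate Alamar Blue: DMSO stocks serially diluted 2-fold in 96-well plates; Mtb grown in 7H9 + 10% OADC + 0.05% Tween-80, used at mid-log phase, added to OD600 0.005; 6 days at 37 °C, then AlamarBlue added and a further 24 h at 37 °C; read by colour change; triplicate.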

For series [2], the system named is Mycobacterium tuberculosis. Description: Antimycobacterial activity against Mycobacterium tuberculosis H37Rv NHN382 after 24 hrs by microplate Alamar Blue assay. The class given is functional. Background: The colour change of resazurin is a common sign of viable cells or microbes.
The subject of series [3] is Mycobacterium tuberculosis. Description: Antimycobacterial activity against Mycobacterium tuberculosis H37Rv W210 after 24 hrs by microplate Alamar Blue assay. The class given is functional.
Series [4] concerns the target T1, Cell division protein FtsZ (Mycobacterium tuberculosis) (UniProt P9WN95).
T1 sequence (whole entry): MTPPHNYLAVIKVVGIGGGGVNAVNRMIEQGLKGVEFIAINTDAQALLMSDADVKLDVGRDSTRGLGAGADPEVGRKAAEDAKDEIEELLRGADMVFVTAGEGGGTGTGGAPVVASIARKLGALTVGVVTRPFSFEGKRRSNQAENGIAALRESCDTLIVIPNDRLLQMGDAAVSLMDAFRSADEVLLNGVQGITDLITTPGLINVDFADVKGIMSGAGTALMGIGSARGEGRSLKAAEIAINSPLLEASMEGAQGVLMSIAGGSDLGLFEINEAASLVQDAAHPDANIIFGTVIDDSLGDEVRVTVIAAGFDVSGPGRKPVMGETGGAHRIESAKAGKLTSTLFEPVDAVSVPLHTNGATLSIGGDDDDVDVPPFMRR
Description: (§1) Inhibition of Mycobacterium tuberculosis FtsZ polymerization. In short, it runs like this:
(§2)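 90° light scattering at 30 °C, excitation/emission 400 nm. Inhibitor at various concentrations preincubated in 50 mM MES, 5 mM MgCl2, 50 mM KCl, pH 6.5 to baseline. Mtb FtsZ (15 μM) then added; polymerization started with 5 mM GTP (20 μL into 1,000 μL final); monitored 30-60 min. DMSO-matched controls.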

The target in series [5] is T2, Cell division protein FtsZ (Mycobacterium tuberculosis, UniProt P9WN95).
T2 sequence (P9WN95 whole entry): T1 sequence (whole entry)
Described as §1. Summed up:
as §2

In turn, `CCCOC(=O)Nc1cc2nc(C3CCCCC3)[nH]c2cc1N(CC)CC` displayed a Cytotoxic concentration in the series with Vero greater than 400 µM. In series [1], the MIC99 (usually the lowest concentration that inhibits either 99% of growth or 99% of the strains tested, depending on the study) came out at 4.3 µM (≈ 1.6 µg/mL).

As to `CCCCOC(=O)Nc1cc2nc(C3CCCCC3)[nH]c2cc1N1CCCC1`, the MIC99 in series [2] and in series [3] was 1 µM (≈ 0.385 µg/mL) throughout. This compound also registered a Cytotoxic concentration in the series with Vero greater than 200 µM.

On to `O=C(Nc1cc2nc(C3CCCCC3)[nH]c2cc1N1CCCC1)OCc1ccccc1`, for which the MIC99 in series [2] and in series [3] was 3.7 µM (≈ 1.55 µg/mL) each time. This compound came in with a Cytotoxic concentration in the series on Vero greater than 200 µM.

With `CCOC(=O)Nc1cc(NC(C)=O)c2[nH]c(-c3ccccc3)nc2c1`, the MIC99 in series [2] was found to be 2.3 µM (≈ 0.778 µg/mL); in series [3] (Mycobacterium tuberculosis, H37Rv W210, 24 h, read-out: MIC99), 4.6 µM (≈ 1.56 µg/mL). In addition, in the series with Vero, the Cytotoxic concentration was greater than 200 µM.

`CCN(CC)c1cc2[nH]c(C3CCCCC3)nc2cc1NC(=O)c1ccccc1` yielded a Cytotoxic concentration in the series on Vero greater than 400 µM. Besides, the MIC99 in series [1] was 7.9 µM (≈ 3.09 µg/mL). Also, in series [4], the Activity entry was “Dose-dependent effect”. Also, the IC50 (in general, the point on the concentration scale where inhibition reaches its midpoint) in series [5] turned out to be 6.21 µM.

In the series on Vero, `CCN(CC)c1cc2[nH]c(C3CCCCC3)nc2cc1NC(=O)OCc1ccccc1` gave a Cytotoxic concentration greater than 400 µM. This compound also displayed an MIC99 in series [1] of 3.8 µM (≈ 1.6 µg/mL).

For `C=CCCOC(=O)Nc1cc2nc(C3CCCCC3)[nH]c2cc1N(CC)CC`, the MIC99 in series [2] and in series [3] was 4.2 µM (≈ 1.62 µg/mL) throughout. Also, the Cytotoxic concentration in the series with Vero is greater than 400 µM.

On to `CCCCOC(=O)Nc1cc2nc(C3CCCCC3)[nH]c2cc1N(CC)CC`, for which the MIC99 in series [2] (Mycobacterium tuberculosis, H37Rv NHN382, 24 h, read-out: MIC99) was 2 µM (≈ 0.773 µg/mL); in series [3], 4 µM (≈ 1.55 µg/mL). Besides, in the series with Vero, the Cytotoxic concentration was greater than 400 µM. Further, in series [5], the IC50 was 7.69 µM.

`CCN(CC)c1cc2[nH]c(C3CCCCC3)nc2cc1NC(=O)c1ccc(Cl)cc1` gave a Cytotoxic concentration in the series on Vero greater than 400 µM. The MIC99 in series [1] was 14.1 µM (≈ 5.99 µg/mL).

In the case of `CCN(CC)c1cc2[nH]c(C3CCCCC3)nc2cc1NC(=O)c1ccc(OC)cc1`, the Cytotoxic concentration in the series with Vero is greater than 400 µM. This compound also showed an MIC99 in series [1] of 7.4 µM (≈ 3.11 µg/mL).

For the compound `CCN(CC)c1cc2[nH]c(C3CCCCC3)nc2cc1NC(=O)c1ccc(C)cc1`, in the series on Vero, the Cytotoxic concentration was greater than 400 µM. Further, the MIC99 in series [1] was 15.1 µM (≈ 6.11 µg/mL).
